Calls of active or inactive are those of the source. No cut-off for these calls is given here.
Key:
HepG2 [1] = assay: Cell cycle arrest in human HepG2 cells assessed as accumulation at G2/M phase at 0.5 uM after 24 hrs by flow cytometry (reference value: 11.29%); assay type: functional
HCT-116 [2] = assay: Cell cycle arrest in human HCT116 cells assessed as accumulation at S phase at 0.5 uM after 24 hrs by flow cytometry (reference value: 25.66%); assay type: functional
SK-OV-3 = assay: Antitumor activity against human SKOV3 cells xenografted in Balb/c athymic nude mouse assessed as tumor growth inhibition at 50 mg/kg, ip administered daily after 42 days; assay type: functional; conditions: SK-OV-3, ip, 1008 h, read-out: TGI
HepG2 [3] = assay: Induction of apoptosis in human HepG2 cells assessed as necrotic cells at 1 uM after 48 hrs by annexin V/propidium iodide staining-based flow cytometry (reference value: 1.59%); assay type: functional
HepG2 [4] = assay: Induction of apoptosis in human HepG2 cells assessed as necrotic cells at 0.5 uM after 48 hrs by annexin V/propidium iodide staining-based flow cytometry (reference value: 1.59%); assay type: functional
HCT-116 [5] = assay: Induction of apoptosis in human HCT116 cells assessed as early apoptotic cells at 1 uM after 48 hrs by annexin V/propidium iodide staining-based flow cytometry (reference value: 2.83%); assay type: functional
Procedure, shortened: (§1)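 HCT116 cells treated with compound or DMSO for 24 or 48 h, trypsinized, washed twice in PBS and dual-stained with annexin-V and PI. Analysed by flow cytometry: early apoptotic cells scored as annexin-V+/PI−, late apoptotic cells as annexin-V+/PI+.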

HCT-116 [6] = assay: Induction of apoptosis in human HCT116 cells assessed as late apoptotic cells at 1 uM after 24 hrs by annexin V/propidium iodide staining-based flow cytometry (reference value: 1.71%); assay type: functional
HepG2 [7] = assay: Induction of apoptosis in human HepG2 cells assessed as early apoptotic cells at 1 uM after 24 hrs by annexin V/propidium iodide staining-based flow cytometry (reference value: 0.87%); assay type: functional
[8] = Antiproliferative activity against human HCC827 cells after 48 hrs by MTT assay; assay type: functional, cell-based; conditions: HCC827, 48 h
Mus musculus = assay: Toxicity in Balb/c athymic nude mouse xenografted with human SKOV3 cells assessed as change in feeding and animal behavior at 20 to 50 mg/kg, ip administered daily; assay type: organism-based, SK-OV-3; conditions: in vivo
HCT-116 [9] = assay: Induction of apoptosis in human HCT116 cells assessed as late apoptotic cells at 1 uM after 48 hrs by annexin V/propidium iodide staining-based flow cytometry (reference value: 1.71%); assay type: functional
HepG2 [10] = assay: Antiproliferative activity against human HepG2 cells after 48 hrs by MTT assay; assay type: functional, cell-based; conditions: HepG2, 48 h
Procedure, shortened: (§2)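 HCT116, HepG2, SMMC-7721, SK-OV-3 and A2780s grown in DMEM; A549 and MCF-7 in RPMI-1640; all with 10% FBS and penicillin/streptomycin at 37 °C, 5% CO2. Log-phase cells at 40,000-50,000 cells/mL treated with graded concentrations for 48 h. MTT 3 h, DMSO solubilization, A570. IC50 from percent growth versus untreated control; mean ± SEM of ≥3 independent dose-response experiments.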

[11] = Antiproliferative activity against human doxorubicin-resistant MCF7 cells after 48 hrs by MTT assay; assay type: functional, cell-based; conditions: MCF7, 48 h
Procedure, shortened: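 MCF-7/ADR (doxorubicin-resistant) and A549/T (taxol-resistant) cells in RPMI-1640 with 10% FBS and penicillin/streptomycin. Log-phase cells at 40,000-50,000 cells/mL exposed to graded concentrations for 48 h. MTT 3 h, DMSO solubilization, absorbance 570 nm. IC50 from percent growth versus untreated control; mean ± SEM of ≥3 independent experiments.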

HepG2 [12] = assay: Induction of apoptosis in human HepG2 cells assessed as necrotic cells at 0.2 uM after 24 hrs by annexin V/propidium iodide staining-based flow cytometry (reference value: 1.59%); assay type: functional
Tubulin (Homo sapiens) = Tubulin (Homo sapiens) (UniProt P68371+Q9H4B7+P0DPH7+P68366+Q13509+Q71U36+P04350+Q3ZCM7+P07437+P68363+Q9BQE3+Q6PEY2+Q13885+Q9BVA1+Q9BUF5); assay: Binding affinity to tubulin in human HepG2 cells at 5 uM after 4 hrs by EBI competition assay; assay type: cell-based
Procedure, shortened: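 HepG2 cells seeded at 500,000 cells/well, allowed to adhere, then treated with compound for 4 h. EBI added at 100 µM for 1.5 h. Cell extracts (about 20 µg protein) run on 10% SDS-PAGE, blotted to PVDF, probed with anti-β-tubulin, detected by ECL with GAPDH as loading control. Read-out is loss of the faster-migrating β-tubulin–EBI adduct band.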

HCT-116 [13] = assay: Induction of apoptosis in human HCT116 cells assessed as viable cells at 0.5 uM after 48 hrs by annexin V/propidium iodide staining-based flow cytometry (reference value: 92%); assay type: functional; conditions: HCT-116, 48 h, read-out: Activity
HCT-116 [14] = assay: Induction of apoptosis in human HCT116 cells assessed as early apoptotic cells at 0.5 uM after 24 hrs by annexin V/propidium iodide staining-based flow cytometry (reference value: 2.83%); assay type: functional; procedure, shortened: as §1
HepG2 [15] = assay: Induction of apoptosis in human HepG2 cells assessed as early apoptotic cells at 1 uM after 48 hrs by annexin V/propidium iodide staining-based flow cytometry (reference value: 0.87%); assay type: functional
HepG2 [16] = assay: Cell cycle arrest in human HepG2 cells assessed as accumulation at G2/M phase at 1 uM after 24 hrs by flow cytometry (reference value: 11.29%); assay type: functional
HCT-116 [17] = assay: Induction of apoptosis in human HCT116 cells assessed as late apoptotic cells at 0.5 uM after 24 hrs by annexin V/propidium iodide staining-based flow cytometry (reference value: 1.71%); assay type: functional; procedure, shortened: as §1
[18] = Antiproliferative activity against human […] cells after 48 hrs by MTT assay; assay type: functional, cell-based; procedure, shortened: as §2
HCT-116 [19] = assay: Induction of apoptosis in human HCT116 cells assessed as necrotic cells at 0.5 uM after 48 hrs by annexin V/propidium iodide staining-based flow cytometry (reference value: 3.49%); assay type: functional
HCT-116 [20] = assay: Induction of apoptosis in human HCT116 cells assessed as late apoptotic cells at 0.2 uM after 48 hrs by annexin V/propidium iodide staining-based flow cytometry (reference value: 1.71%); assay type: functional; procedure, shortened: as §1
HCT-116 [21] = assay: Induction of apoptosis in human HCT116 cells assessed as necrotic cells at 0.5 uM after 24 hrs by annexin V/propidium iodide staining-based flow cytometry (reference value: 3.49%); assay type: functional
HepG2 [22] = assay: Induction of apoptosis in human HepG2 cells assessed as viable cells at 0.2 uM after 24 hrs by annexin V/propidium iodide staining-based flow cytometry (reference value: 89.8%); assay type: functional; conditions: HepG2, 24 h, read-out: Activity
HCT-116 [23] = assay: Cell cycle arrest in human HCT116 cells assessed as accumulation at S phase at 0.2 uM after 24 hrs by flow cytometry (reference value: 25.66%); assay type: functional
HepG2 [24] = assay: Induction of apoptosis in human HepG2 cells assessed as late apoptotic cells at 0.2 uM after 48 hrs by annexin V/propidium iodide staining-based flow cytometry (reference value: 3.74%); assay type: functional

With `CCOc1ccc(-c2nc(N)sc2-c2cc(OC)c(OC)c(OC)c2)cc1` the Activity (HepG2 [1]) was 62.63%, the Activity (HCT-116 [2]) was 20.51% and the inhibition in vivo at 50 mg/kg (SK-OV-3) was 72.7%. For the same molecule, the Activity (HepG2 [3]) was 0.4%, the Activity (HepG2 [4]) was 0.7% and the Activity (HCT-116 [5]) was 43.1%. The Activity (HCT-116 [6]) was 17.1%, the Activity (HepG2 [7]) was 25.4% and the IC50 [8] was 0.097 µM. For the same molecule, the Activity (Mus musculus) was “Non-toxic”, the Activity (HCT-116 [9]) was 32.6% and the IC50 (HepG2 [10]) was 0.0264 µM. For the same molecule, the IC50 [11] was 0.19 µM, the Activity (HepG2 [12]) was 0.95% and the Activity (Tubulin (Homo sapiens)) was “inactive”. For the same molecule, the viability at 0.5 µM (HCT-116 [13]) was 29.1%, the Activity (HCT-116 [14]) was 11.2% and the Activity (HepG2 [15]) was 74%. The Activity (HepG2 [16]) was 83.67%, the Activity (HCT-116 [17]) was 10.8% and the IC50 [18] was 0.023 µM. It also gave an Activity (HCT-116 [19]) of 4.36%, an Activity (HCT-116 [20]) of 23.4% and an Activity (HCT-116 [21]) of 3.5%. For the same molecule, the viability at 0.2 µM (HepG2 [22]) was 81.8%, the Activity (HCT-116 [23]) was 22% and the Activity (HepG2 [24]) was 4.17%.
